# Compound activity: PubChem BioAssay, Broad Institute
# This is a sample that favours compounds with a hit; in the whole collection about 2% have one here.
# HIF activator: HIF pathway transcriptional activation | activation, % at 7.5 µM (by protocol) | U2OS HRE-luciferase reporter, luminescence; normalized: DMSO 0%, desferrioxamine 100% | 300,000 compounds, 0.32% hits;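 active = mean activation of at least 10% of the iron chelator positive control signal, with at least half of replicates also reaching 10%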
# ARNT TACC3 PPI: ARNT/TACC3 interaction disruption; AID 623870; 390,000 compounds, 0.66% hits; Q9Y6A5; AlphaScreen His-ARNT PAS-B/GST-TACC3 binding, luminescence; TACC3 fragment carries E629A point mutation; inhibition, % at 9.99 µM;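 active = mean inhibition of replicates at least 50% and at least half of replicates each reaching 50%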;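 also: 0% = complete ARNT plus TACC3 wells and 100% = ARNT alone without TACC3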
# T cruzi inh: T. cruzi replication inhibition; inhibition, % (test concentration not listed); 300,000 compounds, 1.4% hits; T. cruzi beta-gal in NIH3T3, luminescence, 90 h;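 active = mean inhibition across valid replicates above about 55%, limit read from the data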;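 also: signal also drops with host cell toxicity which is not excluded here; 0% = plate median of DMSO wells and 100% = zero luminescence signal; higher percent means less beta-gal luminescence so fewer parasites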
#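 System: mouse NIH/3T3 fibroblasts infected with β-gal-expressing T. cruzi Tulahuen C4 / Input: NIH/3T3 cells, 5,000 per well / Buffer or medium: Low-serum DMEM with 2% FBS / Probe or stimulus: 5000 reporter trypomastigotes per well / Schedule: ≥90 h infection period, 3 h prior cell attachment / Measured by: GalScreen luminescence, 60 min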
# AI-2 QS mod: modulators of Vibrio harveyi AI-2 quorum sensing system; Vibrio harveyi JMH597 AI-2 luminescence/OD600 ratio, 9 h; active compounds read low; strain lacks LuxN and CqsS sensors; 0 = neutral-control median; activity change, % at 7.5 µM; 300,000 compounds, 0.4% hits; AID 2094; in the data active = activity change below about -75%, passing the limit was not always enough;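 also: luminescence divided by OD600 gain over 9 h not by final OD600 alone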
# ARNT Alpha ctr: AlphaScreen artifact in ARNT/TACC3 counter-screen. AC50, µM (top dose mostly 68 µM), for the others: at the highest dose activity change, negative = signal decrease. shares compounds with ARNT TACC3 PPI. His-ARNT PASB-GST AlphaScreen artifact counter-screen, luminescence. 1,200 compounds, 50% hits;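 active = every separate test run was called active for a drop in luminescence, with AC50 within twice the top valid dose, actives reach about 71 µM in these data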
# Active calls of the source: *; · = not tested or not shown; + = active, no number; [ ] = remark or other dose.
SMILES,HIF activator,ARNT TACC3 PPI,T cruzi inh,AI-2 QS mod,ARNT Alpha ctr
O=C(Nc1ncc(-c2ccccc2)o1)c1cc(-c2ccccc2)on1,·,·,·,·,-4%[38 µM]
O=C(NCCc1ccccc1)c1ccc(=O)[nH]c1,0,+,7,-7,-5%
COc1ccc(C(=O)Oc2c(CN3CCOCC3)cc(Cl)c3cccnc23)cc1OC,0,·,-5,10,·
CC(=O)Nc1cccc(C(=O)O)n1,0,59*,-19,2,-20%
O=C(c1cc(-c2ccccc2)on1)N1CCN(c2ccncc2)CC1,·,·,·,·,-7%[38 µM]
CO[C@H]1CN(C)C(=O)c2ccc(NS(=O)(=O)c3ccccc3)cc2OC[C@H](C)N(Cc2ccccn2)C[C@@H]1C,·,10,·,·,·
c1ccc(-c2cnnc(-c3ccccn3)n2)cc1,1,57*,-14,11,26µM*
C/C(Cn1cnc([N+](=O)[O-])n1)=N\NC(=O)c1ccc(F)cc1,1,0,48,28,·
CN(C)C(=O)c1cccc(-c2ccc3c(c2)[C@@H]2[C@@H](CCN2C(=O)c2cccnc2)[C@@H](CO)N3)c1,·,65*,·,·,-10%[42 µM]
c1ccc(-c2cnc(-c3ccccn3)nn2)cc1,1,65*,-11,26,32µM*
NC(=S)N/N=C/c1cccc(O)c1O,1,·,-12,40,·
Cc1ccc(CNc2nc(-c3cccs3)nc3ccccc23)cc1,0,-24,34,19,·
COc1cc(OC)cc(C(=O)Oc2c(CN3CCOCC3)cc(Cl)c3cccnc23)c1,1,41*,49,21,-38%
O=C(N[C@@H]1CC[C@@H](CCn2cc(-c3ccccn3)nn2)O[C@H]1CO)c1cccnc1,·,71*,·,·,37µM*
CCN(CC)c1ccc(C(=C2C=CC(=[N+](CC)CC)C=C2)c2ccc(N(CC)CC)cc2)cc1,·,50*,·,·,0.7µM*
O=C(CN1C(=O)/C(=C\c2cccs2)SC1=S)Nc1cccc(C(=O)O)c1,0,57*,-12,15,-10%
Cc1ccc(S(=O)(=O)Cn2nnnc2C(c2ccccc2)N2CCN(c3ccccc3)CC2)cc1 (stereo not given),1,58*,17,4,-33%
Nc1ccc2nc(-c3ccccn3)[nH]c2c1,1,46*,11,46,45µM*
Cc1c(C(=O)NCC2CCCO2)oc2ccc(S(=O)(=O)N3CC(C)CC(C)C3)cc12 (stereo not given),0,-19,14,2,·
COc1ccc(S(=O)(=O)Nc2cccc3c2O[C@@H](CN(C)Cc2ccc4c(c2)OCO4)[C@@H](C)CN([C@@H](C)CO)C3=O)cc1,·,4,·,·,·
CC(=O)CC(=O)N1C(=O)N(C)[C@@]2(C)Oc3ccccc3[C@@H]1[C@H]2COC(=O)c1ccc([N+](=O)[O-])cc1,·,32,·,·,·
O=c1oc2ccccc2c(O)c1C=NCc1ccccn1,0,58*,-20,23,1%
O=S(=O)(N[C@@H]1CC[C@@H](CCn2cc(-c3ccccn3)nn2)O[C@H]1CO)c1cccc(F)c1,·,91*,·,·,60µM*
C[C@@H]1CN([C@H](C)CO)C(=O)c2cc(NC(=O)c3ccccc3)ccc2O[C@@H](C)CCCCO[C@@H]1CN(C)C(=O)C1CCCCC1,·,1,·,·,·
COC(=O)C[C@H]1CC[C@@H]2[C@@H](COc3ccc(NS(C)(=O)=O)cc3C(=O)N2C)O1,·,-1,·,·,·
SMILES,HIF activator,ARNT TACC3 PPI,T cruzi inh,AI-2 QS mod,ARNT Alpha ctr
CNC[C@@H]1Oc2c(NS(=O)(=O)c3cccs3)cccc2C(=O)N([C@@H](C)CO)C[C@H]1C,·,+,·,·,3%[42 µM]
O=C(NCC1CC1)c1cc(-c2ccccc2)on1,·,·,·,·,1%[38 µM]
Cc1noc(C)c1NC(=O)N(C)C[C@H]1Oc2ncc(C#CC(C)C)cc2C(=O)N([C@H](C)CO)C[C@@H]1C,·,-6,·,·,·
Cc1cc(C(=O)Nc2cccc3c2O[C@@H](CN(C)CC2CC2)[C@@H](C)CN([C@@H](C)CO)C3=O)n(C)n1,·,-6,·,·,·
COCc1ccc(O)c2ncccc12,1,75*,44,8,16µM*
O=Nc1ccc(O)c2ncccc12,8,57*,22,-5,69µM*
C[C@H](CO)N1C[C@H](C)[C@@H](CN(C)C(=O)NC2CCCCC2)OCCCC[C@H](C)Oc2ccc(NC(=O)CCC(F)(F)F)cc2C1=O,·,-5,·,·,·
COCC(=O)N1[C@H](CO)[C@@H](c2ccccc2)[C@@H]1C#N,·,22,·,·,·
O=C(N/N=C1/CCS(=O)(=O)c2ccc(F)cc21)c1ccccn1,1,52*,1,26,-5%
N#Cc1cc(-c2ccccc2)cnc1Sc1ccc(Cl)cc1,0,-12,32,7,·
c1ccc(-c2nnc(-c3ccccn3)nc2NCc2cccnc2)cc1,·,·,·,·,0.69µM*
O=C(c1ccco1)[C@@H]1[C@@H]2C(=O)N(c3ccccc3)C(=O)[C@@H]2C2c3ccccc3C=CN21 (stereo not given in full),0,41*,-3,3,-34%
CCC(=O)NC(c1cc(Cl)c2cccnc2c1O)C1CC1 (stereo not given),·,58*,·,·,37µM*
C[C@@H](C(=O)Nc1nc(-c2ccccn2)cs1)N1C(=O)C2CCCCC2C1=O (stereo not given in full),1,63*,-1,50,21µM*
O=C(N[C@H]1CC[C@H](CCn2cc(-c3ccccn3)nn2)O[C@@H]1CO)c1ccncc1,·,65*,·,·,48µM*
C[C@@H]1CN([C@@H](C)CO)C(=O)c2cc(C#C[C@@H](C)O)cnc2O[C@@H]1CN(C)C(=O)c1ccccc1F,·,-3,·,·,·
Cc1ccccc1CNC(=O)c1cc(-c2ccccc2)on1,·,·,·,·,2%[38 µM]
CCN(CC)C(=O)Cn1c(C)c(/C=C/c2cc[n+](C)cc2)c2ccccc21,-2,3,5,10,·
C[C@H](CO)N1C[C@H](C)[C@@H](CN(C)Cc2ccncc2)Oc2c(NC(=O)Nc3ccc4c(c3)OCO4)cccc2C1=O,·,2,·,·,·
Cc1cc(NC(c2ccc(Cl)cc2)c2ccc3cccnc3c2O)no1 (stereo not given),169*,55*,37,-93*,10µM*
Cc1ccc(NC(=O)CCN2C(=O)CSC2=O)cc1,0,-2,-15,5,·
C[C@@H]1CN([C@@H](C)CO)C(=O)Cc2cc(NS(=O)(=O)c3ccc(Cl)cc3)ccc2O[C@H]1CN(C)Cc1ccncc1,·,1,·,·,·
Cc1nnc(NC(=O)C2CCN(S(=O)(=O)c3cc([N+](=O)[O-])ccc3Cl)CC2)o1,·,52*,·,·,-20%
CCCc1nnc(NS(=O)(=O)c2ccc(C)cc2)o1,·,64*,·,·,0%
Cc1nnc(NC(=O)CSc2nnc(CNC(=O)c3ccc(S(=O)(=O)N(C)C)cc3)o2)s1,0,63*,-34,19,-2%
CC(C)(C)c1cc(C(=O)NCCCn2ccnc2)cc(C(C)(C)C)c1,1,61*,15,22,-11%
Cc1ccc(-c2nc(C)sc2CC(=O)NCc2ccco2)cc1,1,+,-2,11,-12%
O=C(NCCCN1CCOCC1)c1cc(-c2ccccc2)on1,28*,0,5,16,10%[38 µM]
COc1cc(CNCc2ccccn2)ccc1OCc1ccc(Cl)cc1Cl,0,55*,10,42,-39%
